Experimental data: the RNAGym collection of RNA variant scans (doi:10.1126/science.aae0568)
Variants at the floor of the assay were thinned out.

B1: tRNA (parent)
chain: GUUCCGUUGGCGUAAUGGUAACGCGUCUCCCUCCUAAGGAGAAGACUGCGGGUUCGAGUCCCGUACGGAACG

Variants of: B1
Test: yeast fitness relative to wild type (ratio to wild type); higher = fitter; tRNA-Arg(CCU), competitive growth, 37 C, YPD
In short: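 For this measurement, the tRNA-Arg(CCU) gene was varied by chemical synthesis at a 3% per-site mutation rate across 69 sites, and each variant was placed at the native genomic locus in Saccharomyces cerevisiae. The pooled strains went through a 24-hour competition in YPD at 37°C in six parallel replicates, with amplicons from start and end populations read by 100-nucleotide paired-end sequencing. Darwinian fitness relative to wild type followed from the change in each genotype's frequency. Genotypes needed ≥ 100 starting reads, and estimates < 0.5 were set to 0.5.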

| Variant | yeast fitness |
| --- | --- |
| GUUCCGUUCGCGUAAUGGUAACGCGUCUCCCUCCUAAGCAGAAGACUGCGGGUUCGAGUCUCGUACGGAACG | 0.544 |
| GUUCCGUUCGCGAAAUGGUAACGCAUCUCCCUCCUAAGGCGAAGACUGCGGGUUCGCGUCACGUACGGAACG | ≤ 0.5 |
| GUUCCGUUCGCGUAAUGGUAACGCGUCUCCCUCCUAAGGAGAAGACUGCGGGUUCAAGUCCCGUACGGAACG | 0.863 |
| GUUCCGUUCGCGUAAUGAUAAGGCGUCUUCCGCCUAAGGAGAAGACUGCGGGUUCGUGUCCCGUACGGAACG | ≤ 0.5 |
| GUUCCGUUCGCGUAAUGGUAACGCGUCUCCCUCCUAAGGAGAAGACUGCGGAUUCGAGUCCCGUACGGAACG | 0.564 |
| GUUCCGUUCGCGAAAUCGUAACGCGUCUCCCUCCUAAGGAGAAGACUGCGGGUUCGAGUCCCGUACGGAACG | ≤ 0.5 |
| GUUCCGUUCGCGUAACGGUAACGCGUCUCUCGCCUAAGGAGAAGACUGCGGGUUCGAGUCCCGUACGGAACG | ≤ 0.5 |
| GUUCCGUUCGCGUAAUGGUAACGCGUCUCCCUCCUAAGGACAAGUCUGCAGGUUCGAGUCCCGUACCGAACG | 0.616 |
| GUUCCGUUCGCGAAAUGGUAACGCAUCUCCCUCCUAAGGCGAAGACUGCGGGUUCGAGUCCCGUAUGGAACG | ≤ 0.5 |
| GUUCCGUUCGCGCAAUGGUAACGCGUCUCCCUCCUAAGGAGAAGACUGCGGGUUCGAGUCCCGUACGGAACG | 0.626 |
| GUUCCGUUCGCGUAAUGGUAACGCGUCUCCCUCCUAAGGAGAAGACUGCGGGUUCGAGUCCCGUACGAAACG | 0.763 |
| GUUCCGUUCGCGUAAUGGUAACACGUCUCCCUCCUAAGGCGAAGACUGCGGGUUGGAGUCCCGUACGGAACG | 0.549 |
| GUUCCGUUCGCGUAAUGGUAACGCGUCUCCCUCCUAAGAAGAAGACUGCGGGUUCGAGUCCCGUACGCCACG | ≤ 0.5 |
| GUUCCGUUCGCGUAAUGGAAGCGCGUCUCCCUCCUAAGGAGACGACUGCGGGUUCGAGUCCCGUGCAGAACG | ≤ 0.5 |
| GUUCCGUUCGCGUAAUGGUAACACGUCUCCCUCUUAAGGAGAAGACUGCGGGUUCGAGUCCCGUACGGAACG | 0.655 |
| GUUCCGUUCGCGUAAUGGUAACGCGUCUCCCUCCUAAGGAGAAAACUGCGGGUUCGAGUCCCGUACGGAACG | 0.673 |
| GUUCCGUUCGCGUAAUGGUAACGCGUCUCCCUCCUAAGGAGAAGACUGCCGGUUCGAGUUCAGUACGGAACG | ≤ 0.5 |
| GUUCCGUUCGCGUAAUGCUAACGCGUCUCCCUCCUAAGGAGAAGACUGCGGGUUCGAGUCCCGUACGGAACG | 0.525 |
| GUUCCGUUCGCGUAAUGCUAACGCGUCUCCCUCCUAAGGAGAAGACUGGGGGUUCGAGUCCCGUUCGGAACG | 0.553 |

| Variant | yeast fitness |
| --- | --- |
| GUUCCGUUCGCGUAAUGGUAACGCGUCUCCCUCCUAAGCAGAAGACUGCGGGUUCGAGUCCCGUACGGUACG | ≤ 0.5 |
| GUUCCGUUCGCGUAAUGGUAACGCGUCUCCCUCCUAAGGAGAAGACUGCGGGUUCGAGUCCCGUACAGAACG | 0.58 |
| GUUCCGUUCGCGUAAUGGUAACACGUCUCCCUGCUAAGGAGAAGACUGCGGGUUCGAGUCCCGUACGGAACG | ≤ 0.5 |
| GUUCCGUUCGCGUAAGGGUAACGCGUCUCCCUCCUACGGAGAAGACUGCGGGUUCGAGUCCCGUACGGAACG | 0.735 |
| GUUCCGUUCGCGUAAUGGUAACCCGUCUCCCUCCUAAGGAGAAGACUGCGGGUUCGCGUCCCGUACGGAACG | ≤ 0.5 |
| GUUCCGUUCCCGUAAUGCUAACGCGUCUCCCUUCUAAGGAGAACAUUGCGGGUUCGAGUCCUGUACGGAACG | 0.599 |
| GUUCCGUUCGCGUAAUGGUAACGCGUCUCCCUCCUAAGGAGAAGACUGCGGGUUCGACAUCCGUACGGAACG | ≤ 0.5 |
| GUUCCGUUCGCGCAAUGGUAACGCGUCUCACUCCUAAGGAGAAGAAUCCGGGUUCGAGUCCCGUACGGACCG | 0.548 |
| GUUCCGUUCGCGUAAUGGUAACGCGUCUCCCUCCUAAGGAGAAGACUGCGCAUUCGAGUACCGUACGGAUCG | ≤ 0.5 |
| GUUCCGUUCGCGUAAUGGUAACGCGUCUCCCUCCUAAGGAGAAGACUGCGGCUUCGAGUACCGUACGGAACG | ≤ 0.5 |
| GUUCCGUUCGCGUAAGGGUAACGCGUCUCCCUCCUAAGGAGAAGACUGCGGGUUCGAGUCCCGUUCGGAACG | ≤ 0.5 |
| GUUCCGUUCGCCUAAUGGUAACGCGUCUCCCUCCUAAGGAGAAGACGGCGGGUUCGAGUCCCGUACCGAACG | 0.607 |
| GUUCCGUUCCCGUAAUGGUAACGCGUCUCCCUCCUAAGGAGAAGACUGCGGGUUCGAGUCUCGUACGGAACG | ≤ 0.5 |
| GUUCCGUUCGCGCAAUGGUAACGCGUCUCCCUCCUAAGGAGAUGACUGCGGGUUCGAGUCCCGUACGGAACG | 0.618 |
| GUUCCGUUCGCGUAAUGCUAACGCGUCUCCCGCCUAAGGACAAGAUUGCGGGUUCGAGUCCCGUACGGAACG | ≤ 0.5 |
| GUUCCGUUCGCGUAAUGGUAACGCGUCUCCCUCCUAAGCAGAAGACUGCGGGUUGGAGUCCGGUCCGGAACG | ≤ 0.5 |
| GUUCCGUUCGCGUAAAGGUAACGCGUCUACCUCCUAAGGAGAAGACUGCGGGUUCGACUCCCGUACGGUACG | 0.645 |
| GUUCCGUUCGCGUAAUGGUAACGCGUCUCCCUCCUAAGCAGAAGACUGCGGGUUCGAGUCCCGUACUGAACG | ≤ 0.5 |
